According to PMC3319156 (Journal of Medicinal Chemistry, 2011):

Columns and labels:
Tyr705 of Stat3 [1] = target: T1, Tyr705 of Stat3 (Homo sapiens, UniProt P40763); experiment: Inhibition of constitutive Stat3 Tyr705 phosphorylation in MDA-MB-468 cells; type: cell-based
Outline: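 MDA-MB-468 cells (4 × 10^5/well) were grown overnight in DMEM with 10% FCS. Prodrug was given from a 10 mM DMSO stock prepared fresh, for 2 h, or over a time course. After ice-cold PBS washes, cells were lysed (Hepes pH 7.4, Triton X-100, NaF, vanadate, protease inhibitors). 12 µg protein went on 8% SDS-PAGE/PVDF with 5% BSA block. Blots were probed for pStat3 Y705 by ECL, stripped at 50°C, and reprobed for total Stat3.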

Tyr705 of Stat3 [2] = target: T1, Tyr705 of Stat3; details: MDA-MB-468; cited from earlier work
Ser473 of Akt [3] = experiment: Akt Ser473 phosphorylation in HCC-827 NSCLC cells; type: cell-based
Stat3 [4] = target: T2, Stat3 (Homo sapiens, UniProt P40763); experiment: IL-6-stimulated Stat3 phosphorylation in MeWo melanoma cells; type: cell-based; details: 1.5 hour exposure then IL-6
Outline: (§1)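 Hey, MeWo and A375 cells were seeded at 3 × 10^5 cells/well in RPMI1640 and cultured overnight, with a media change. Cells then received increasing test compound concentrations for 2 h. IL-6 at 10 ng/mL was present for the last 30 min. Lysates were blotted for pStat3 Y705 and total Stat3 as in the constitutive assay.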

Bcl-xL = experiment: Expression of downstream gene Bcl-xL in MDA-MB-468 cells; type: cell-based; details: MDA-MB-468, 5 µM
p38 MAPK = p38 MAPK phosphorylation in HCC-827 NSCLC cells; type: cell-based
Tyr694 of Stat5 = experiment: Stat5 Tyr694 phosphorylation in MDA-MB-468 cells; type: cell-based
pTyr705 Stat3 = pTyr705 Stat3 (Homo sapiens, UniProt P40763); type: cell-based; details: MDA-MB-468, 5 µM, 2 h
Outline: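 MDA-MB-468 cells on slides were given DMSO or 5 µM test compound for 2 h. Cells were fixed in 4% paraformaldehyde, permeabilized with 0.5% Triton X-100 and blocked with 3% BSA. Staining used anti-pTyr705 Stat3 and an Alexa Fluor 594 secondary. Confocal imaging used identical microscope settings throughout.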

Stat3 [5] = target: T2, Stat3; experiment: Stat3 phosphorylation in HCC-827 non-small-cell lung cancer cells; type: cell-based; details: HCC-827, 5 µM
Stat3 [6] = target: T2, Stat3; experiment: IL-6-stimulated Stat3 phosphorylation in A375 melanoma cells; type: cell-based; details: A375, 1.5 hour exposure then IL-6
Outline: as §1

survivin [7] = experiment: Expression of survivin in MDA-MB-468 cells; type: cell-based; details: MDA-MB-468 breast line, data not shown
[8] = test system: Tyr861 of the focal adhesion kinase (FAK); experiment: Constitutive FAK Tyr861 phosphorylation in MDA-MB-468 cells; type: cell-based
Outline: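 Constitutive signal, no stimulus: MDA-MB-468 cells were plated overnight in DMEM/10% FCS and given test compound from a 10 mM DMSO stock for 2 h. Cells were lysed in Hepes pH 7.4 detergent buffer with phosphatase and protease inhibitors. Protein was separated by SDS-PAGE, blotted to PVDF, blocked with 5% BSA, and probed for pTyr861 FAK and total FAK.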

cyclin D1 [9] = experiment: Expression of cyclin D1 in HCC-827 cells; type: cell-based; details: HCC-827, 5 µM
Stat3 [10] = target: T2, Stat3; experiment: IL-6-stimulated Stat3 phosphorylation in HEY ovarian cancer cells; type: cell-based; details: 1.5 hour exposure then IL-6
Outline: as §1

Stat3 [11] = target: T2, Stat3; experiment: Constitutive Stat3 phosphorylation in SKOV3ip ovarian cancer cells; type: cell-based
Outline: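 SKOV3-ip cells were seeded at 3 × 10^5 cells/well in McCoy's 5A medium and handled as for MDA-MB-468. Prodrug was added from a 10 mM DMSO stock made just before use, for 2 h. Cells were lysed in Hepes pH 7.4/Triton X-100 buffer with phosphatase and protease inhibitors. 12 µg protein was run on 8% SDS-PAGE, blotted for pStat3 Y705 by ECL, then stripped and reprobed for total Stat3.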

survivin [12] = experiment: Expression of survivin in HCC-827 cells; type: cell-based; details: HCC-827 lung line, 5 µM
Stat3 [13] = target: T2, Stat3; experiment: EGF-stimulated Stat3 phosphorylation in MDA-MB-468 cells; type: cell-based; details: MDA-MB-468, 5 µM, 1.5 h then EGF 30 min
Tyr701 of Stat1 = target: T3, Tyr701 of Stat1 (Homo sapiens, UniProt P42224); experiment: IFNγ-stimulated Stat1 Tyr701 phosphorylation in MDA-MB-468 cells; type: cell-based; details: MDA-MB-468, 1.5 h then 30 min IFNγ
T3 sequence (P42224 1-750): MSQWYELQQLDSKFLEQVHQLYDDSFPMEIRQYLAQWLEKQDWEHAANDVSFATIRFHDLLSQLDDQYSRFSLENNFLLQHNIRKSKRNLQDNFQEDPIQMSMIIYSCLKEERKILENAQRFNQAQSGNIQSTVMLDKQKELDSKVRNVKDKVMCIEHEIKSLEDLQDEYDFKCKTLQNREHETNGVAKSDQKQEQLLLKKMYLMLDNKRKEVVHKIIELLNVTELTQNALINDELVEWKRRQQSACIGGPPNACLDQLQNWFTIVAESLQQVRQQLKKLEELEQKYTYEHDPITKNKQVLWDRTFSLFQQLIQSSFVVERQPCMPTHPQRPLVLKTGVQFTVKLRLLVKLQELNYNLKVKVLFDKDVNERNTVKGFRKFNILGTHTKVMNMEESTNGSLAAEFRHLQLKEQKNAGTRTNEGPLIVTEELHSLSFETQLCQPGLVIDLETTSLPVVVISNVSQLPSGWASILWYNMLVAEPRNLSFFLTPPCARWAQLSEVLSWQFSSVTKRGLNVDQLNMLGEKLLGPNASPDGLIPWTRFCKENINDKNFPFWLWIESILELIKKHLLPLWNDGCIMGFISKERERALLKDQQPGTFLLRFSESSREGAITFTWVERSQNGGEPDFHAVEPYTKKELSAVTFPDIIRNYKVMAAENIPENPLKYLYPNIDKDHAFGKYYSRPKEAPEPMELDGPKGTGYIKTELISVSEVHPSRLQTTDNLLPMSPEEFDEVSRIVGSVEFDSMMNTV
Outline: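 MDA-MB-468 cells were prepared as for the Stat3 assay (plated overnight in DMEM/10% FCS) and exposed to increasing test compound concentrations for 1.5 h. Interferon γ was then added at 25 ng/mL for 30 min. Lysates were run on PAGE, blotted to PVDF, and probed for pTyr701 Stat1 and total Stat1 with chemiluminescent detection.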

MDA-MB-468 cells = experiment: Cytotoxicity to MDA-MB-468 cells, MTT assay; type: cell-based; details: MDA-MB-468, treated daily for three days
Outline: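 MDA-MB-468 cells in DMEM with 10% FBS were plated at 1500 cells/well in triplicate, and the medium was changed the next day. Prodrug was dissolved fresh in ethanol to a 10 mM stock, diluted, and added. Further doses went into the same medium at 24 and 48 h, with final ethanol below 1%. Viability was read by MTT.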

cyclin D1 [14] = experiment: Expression of downstream gene cyclin D1 in MDA-MB-468 cells; type: cell-based; details: MDA-MB-468, 5 µM
H528 = experiment: Growth inhibition of H528 NSCLC cells; type: cell-based; details: H528, 5–10 µM, data not shown
Ser473 of Akt [15] = experiment: Akt Ser473 phosphorylation in MDA-MB-468 cells; type: cell-based
[16] = MDA-MB-468, 2 h treatment, western blot
[17] = MDA-MB-468, single dose of 5 µM
[18] = MDA-MB-468, 5 µM, 1.5 h then EGF 30 min
[19] = MDA-MB-468, 25 µM, two hour treatment

T2 sequence (P40763 whole entry): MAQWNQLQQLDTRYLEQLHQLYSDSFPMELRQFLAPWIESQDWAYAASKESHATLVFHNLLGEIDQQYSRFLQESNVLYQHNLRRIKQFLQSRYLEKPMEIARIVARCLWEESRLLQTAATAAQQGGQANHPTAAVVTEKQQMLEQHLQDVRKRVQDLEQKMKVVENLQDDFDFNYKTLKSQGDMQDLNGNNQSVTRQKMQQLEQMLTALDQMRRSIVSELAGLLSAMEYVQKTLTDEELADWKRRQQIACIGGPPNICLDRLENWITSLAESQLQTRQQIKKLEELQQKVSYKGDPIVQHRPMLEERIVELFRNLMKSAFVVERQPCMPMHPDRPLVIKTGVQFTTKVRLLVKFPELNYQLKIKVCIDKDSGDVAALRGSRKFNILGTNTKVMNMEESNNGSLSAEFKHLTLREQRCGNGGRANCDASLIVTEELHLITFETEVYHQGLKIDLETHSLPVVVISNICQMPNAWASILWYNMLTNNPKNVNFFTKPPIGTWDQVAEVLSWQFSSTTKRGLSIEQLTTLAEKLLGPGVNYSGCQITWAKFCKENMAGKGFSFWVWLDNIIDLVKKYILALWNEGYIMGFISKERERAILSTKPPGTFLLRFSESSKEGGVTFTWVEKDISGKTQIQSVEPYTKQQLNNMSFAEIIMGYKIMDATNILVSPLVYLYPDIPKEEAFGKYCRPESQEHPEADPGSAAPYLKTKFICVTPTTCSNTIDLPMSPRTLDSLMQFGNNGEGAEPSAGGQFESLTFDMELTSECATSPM
T1 sequence (P40763 whole entry): as above
pTyr705 Stat3, sequence (P40763 whole entry): as above

CC(C)(C)C(=O)OCOP(=O)(OCOC(=O)C(C)(C)C)C(F)(F)c1ccc(/C=C/C(=O)N[C@H]2CCc3cccc4c3N(C2=O)[C@H](C(=O)N[C@@H](CCC(N)=O)C(=O)NCc2ccccc2)C4)cc1 [compound 3]
effect on level of pStat3 (Tyr705 of Stat3 [1]; MDA-MB-468, 2 h, increasing concentrations): reduced the level of pStat3 in a dose-dependent manner | concentration that completely inhibited constitutive phosphorylation of Stat3 Tyr705 (Tyr705 of Stat3 [2]): 10 µM

C/C(=C\C(=O)N[C@H]1CCc2cccc3c2N(C1=O)[C@H](C(=O)N[C@H](C)CCC(N)=O)C3)c1ccc(C(F)(F)P(=O)(OCOC(=O)C(C)(C)C)OCOC(=O)C(C)(C)C)cc1 [compound 34, βMF2Pm(POM2)Cinn-Haic-Apa]
phosphorylation of Ser473 of Akt (Ser473 of Akt [3]): no effect | concentration at which pStat3 was completely inhibited (Tyr705 of Stat3 [1]; [16]): 0.5 µM | concentration with noticeable inhibition of pStat3 (Tyr705 of Stat3 [1]; [16]): 0.1 µM | time at which pStat3 formation was completely inhibited (Tyr705 of Stat3 [1]; [17]): 30 min | time for which complete inhibition of pStat3 was sustained (Tyr705 of Stat3 [1]; [17]): 4 h | IL-6-induced pStat3 formation (Stat3 [4]): inhibited pStat3 formation | expression of Bcl-xL (Bcl-xL): No inhibition | phosphorylation of p38 MAPK (p38 MAPK): no effect | Stat5 phosphorylation (Tyr694 of Stat5; [18]): not inhibited | Stat5 phosphorylation at high concentration (Tyr694 of Stat5; [19]): inhibited phosphorylation | pStat3 nuclear localization (pTyr705 Stat3): abrogated nuclear localization | duration of pStat3 inhibition (Stat3 [5]): at least 4 h | pStat3 level at 24 h (Stat3 [5]; 24 h): had not returned to pretreatment levels | IL-6-induced pStat3 formation (Stat3 [6]): inhibited pStat3 formation | expression of survivin (survivin [7]): reduced | FAK phosphorylation at high concentration [8, 19]: inhibited phosphorylation | FAK Tyr861 phosphorylation ([8]; MDA-MB-468, 2 h treatment): no reduction of Tyr861 phosphorylation | expression of cyclin D1 (cyclin D1 [9]): not inhibited | IL-6-induced pStat3 formation (Stat3 [10]): inhibited pStat3 formation | concentration at which constitutively activated Stat3 was completely inhibited (Stat3 [11]): 1 µM | expression of survivin (survivin [12]): reduced | increase in Stat3 phosphorylation induced by EGF (Stat3 [13]): completely inhibited | concentration of complete inhibition of Stat1 phosphorylation (Tyr701 of Stat1): 5 µM | survival curves with daily dosing compared with single dose (MDA-MB-468 cells): little change in the survival curves | expression of cyclin D1 (cyclin D1 [14]): No inhibition | inhibition (H528): < 20% | Akt Ser473 phosphorylation (Ser473 of Akt [15]; [18]): do not inhibit Akt phosphorylation | Akt phosphorylation at high concentration (Ser473 of Akt [15]; [19]): inhibited phosphorylation
